Active and inactive are the calls of the source. The calls are words filed in the database; no cut-off is given here.
Assays:
[1] = biological target: Serine/threonine-protein kinase pim-3 (Homo sapiens, UniProt Q86V86); test: Inhibition of human PIM3 using RSRHSSYPAGT as substrate in presence of [gamma-33P]-ATP
[2] = biological target: Death-associated protein kinase 1 (Homo sapiens, UniProt P53355); test: Activation of human DAPK1 using KKLNRTLSFAEPG as substrate in presence of [gamma-33P]-ATP
[3] = biological target: Albumin (Bos taurus, UniProt P02769); test: Binding affinity to bovine serum albumin by tryptophan quenching based HTS assay; format: ADME
In short: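 Bovine serum albumin binding screened in HTS format by quenching of intrinsic BSA tryptophan fluorescence, Ex/Em 280/340 nm; IC50 derived from the quenching response.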

[4] = organism: Danio rerio; test: Induction of morphological changes in 6 hrs post fertilized zebra fish embryo assessed as defect in notochord development up to 200 uM by microscopic method; format: functional
In short: (§1)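 Embryos staged and placed in 12-well plates in E3 medium with 1% DMSO within 6 hpf, ~30 embryos per well. Continuous exposure from 6–30 hpf at varied concentrations up to 200 uM. For the timing window, 100 uM exposure began at different developmental times and all embryos were scored at 30 hpf. Notochord, somite and tail phenotypes were scored by microscopy.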

[5] = organism: Danio rerio; test: Induction of morphological changes in 6 hrs post fertilized zebra fish embryo assessed as defect in tail musculature by measuring downward c-bend of body axis up to 200 uM by microscopic method; format: functional; in short: as §1
[6] = organism: Homo sapiens; test: Substrate activity at P-gp in human […] cells assessed as intracellular rhodamine123 accumulation at 50 uM after 2 hrs by fluorescence-based HTS assay; format: cell-based
In short: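 MDA-MB-231 breast cancer cells in 96-well plates were pretreated with compound for 2 h, then intracellular rhodamine 123 accumulation was measured by fluorescence (Ex/Em 485/528). Verapamil at 20 uM served as positive control.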

[7] = organism: Danio rerio; test: Induction of morphological changes in 30 hrs post fertilized zebra fish embryo assessed as defect in notochord development up to 200 uM by microscopic method; format: functional; in short: as §1
[8] = organism: Danio rerio; test: Induction of morphological changes in 30 hrs post fertilized zebra fish embryo assessed as defect in tail musculature by measuring downward c-bend of body axis up to 200 uM by microscopic method; format: functional; in short: as §1
[9] = organism: Danio rerio; test: Induction of morphological changes in 6 to 14 hrs post fertilized zebra fish embryo assessed as defect in notochord development at 100 uM by microscopic method; format: functional; in short: as §1
[10] = organism: Danio rerio; test: Induction of morphological changes in 6 to 14 hrs post fertilized zebra fish embryo assessed as defect in somite development at 100 uM by microscopic method; format: functional; in short: as §1
[11] = organism: Danio rerio; test: Induction of morphological changes in 22 hrs post fertilized zebra fish embryo at 100 uM by microscopic method; format: functional; in short: as §1
[12] = organism: Danio rerio; test: Induction of morphological changes in 14 hrs post fertilized zebra fish embryo assessed as defect in notochord development at 100 uM by microscopic method; format: functional; in short: as §1
[13] = organism: Danio rerio; test: Induction of morphological changes in 14 hrs post fertilized zebra fish embryo assessed as defect in somite development at 100 uM by microscopic method; format: functional; in short: as §1
[14] = organism: Danio rerio; test: Toxicity in 6 to 30 hrs post fertilized zebra fish embryo assessed as death at 200 uM by microscopic method; conditions: zebrafish
In short: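 Staged zebrafish embryos placed in 12-well plates in E3 embryo medium within 6 hpf and exposed from 6 to 30 hpf in E3 with 1% DMSO, with or without compound, ~30 embryos per group (at most 30 per well). Wells were inspected under a dissecting microscope, and death was scored as loss of embryonic structure.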

[15] = organism: Danio rerio; test: Induction of morphological changes in 30 to 48 hrs post fertilized zebra fish embryo by microscopic method; format: functional
[16] = biological target: Serine/threonine-protein kinase pim-1 (Homo sapiens) (UniProt P11309); test: Inhibition of human PIM1 using KKRNRTLTK as substrate in presence of [gamma-33P]-ATP
[17] = biological target: Serine/threonine-protein kinase pim-2 (Homo sapiens) (UniProt Q9P1W9); test: Inhibition of human PIM2 using RSRHSSYPAGT as substrate in presence of [gamma-33P]-ATP
[18] = biological target: Death-associated protein kinase 2 (Homo sapiens) (UniProt Q9UIK4); test: Activation of human DAPK2 using KKLNRTLSFAEPG as substrate in presence of [gamma-33P]-ATP
[19] = biological target: Death-associated protein kinase 3 (Homo sapiens) (UniProt O43293); test: Activation of human DAPK3 using KKLNRTLSFAEPG as substrate in presence of [gamma-33P]-ATP
Sequence of Death-associated protein kinase 3 (Homo sapiens) (O43293 whole entry, looked up): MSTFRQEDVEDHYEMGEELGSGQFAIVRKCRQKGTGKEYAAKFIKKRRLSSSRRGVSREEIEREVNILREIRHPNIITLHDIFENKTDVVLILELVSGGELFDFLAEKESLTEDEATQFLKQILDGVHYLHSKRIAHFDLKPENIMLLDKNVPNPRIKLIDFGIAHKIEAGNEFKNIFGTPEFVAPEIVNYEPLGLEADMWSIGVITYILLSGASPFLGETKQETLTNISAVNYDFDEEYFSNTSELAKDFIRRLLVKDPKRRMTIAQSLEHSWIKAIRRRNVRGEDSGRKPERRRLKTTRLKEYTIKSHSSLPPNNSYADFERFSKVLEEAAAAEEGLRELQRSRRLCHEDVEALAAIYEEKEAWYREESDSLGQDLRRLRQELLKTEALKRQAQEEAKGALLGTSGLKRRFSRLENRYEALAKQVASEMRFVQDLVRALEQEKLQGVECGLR

Sequence of Serine/threonine-protein kinase pim-1 (Homo sapiens) (P11309 whole entry, looked up): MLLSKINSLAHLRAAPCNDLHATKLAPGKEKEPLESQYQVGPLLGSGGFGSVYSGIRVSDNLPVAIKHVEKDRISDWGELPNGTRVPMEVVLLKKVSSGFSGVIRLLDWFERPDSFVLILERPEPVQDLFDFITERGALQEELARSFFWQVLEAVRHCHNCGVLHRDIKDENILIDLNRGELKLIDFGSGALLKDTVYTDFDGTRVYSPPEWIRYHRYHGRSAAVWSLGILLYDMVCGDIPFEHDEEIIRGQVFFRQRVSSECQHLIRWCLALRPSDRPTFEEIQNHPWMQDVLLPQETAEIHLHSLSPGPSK
Sequence of Death-associated protein kinase 1 (P53355 whole entry): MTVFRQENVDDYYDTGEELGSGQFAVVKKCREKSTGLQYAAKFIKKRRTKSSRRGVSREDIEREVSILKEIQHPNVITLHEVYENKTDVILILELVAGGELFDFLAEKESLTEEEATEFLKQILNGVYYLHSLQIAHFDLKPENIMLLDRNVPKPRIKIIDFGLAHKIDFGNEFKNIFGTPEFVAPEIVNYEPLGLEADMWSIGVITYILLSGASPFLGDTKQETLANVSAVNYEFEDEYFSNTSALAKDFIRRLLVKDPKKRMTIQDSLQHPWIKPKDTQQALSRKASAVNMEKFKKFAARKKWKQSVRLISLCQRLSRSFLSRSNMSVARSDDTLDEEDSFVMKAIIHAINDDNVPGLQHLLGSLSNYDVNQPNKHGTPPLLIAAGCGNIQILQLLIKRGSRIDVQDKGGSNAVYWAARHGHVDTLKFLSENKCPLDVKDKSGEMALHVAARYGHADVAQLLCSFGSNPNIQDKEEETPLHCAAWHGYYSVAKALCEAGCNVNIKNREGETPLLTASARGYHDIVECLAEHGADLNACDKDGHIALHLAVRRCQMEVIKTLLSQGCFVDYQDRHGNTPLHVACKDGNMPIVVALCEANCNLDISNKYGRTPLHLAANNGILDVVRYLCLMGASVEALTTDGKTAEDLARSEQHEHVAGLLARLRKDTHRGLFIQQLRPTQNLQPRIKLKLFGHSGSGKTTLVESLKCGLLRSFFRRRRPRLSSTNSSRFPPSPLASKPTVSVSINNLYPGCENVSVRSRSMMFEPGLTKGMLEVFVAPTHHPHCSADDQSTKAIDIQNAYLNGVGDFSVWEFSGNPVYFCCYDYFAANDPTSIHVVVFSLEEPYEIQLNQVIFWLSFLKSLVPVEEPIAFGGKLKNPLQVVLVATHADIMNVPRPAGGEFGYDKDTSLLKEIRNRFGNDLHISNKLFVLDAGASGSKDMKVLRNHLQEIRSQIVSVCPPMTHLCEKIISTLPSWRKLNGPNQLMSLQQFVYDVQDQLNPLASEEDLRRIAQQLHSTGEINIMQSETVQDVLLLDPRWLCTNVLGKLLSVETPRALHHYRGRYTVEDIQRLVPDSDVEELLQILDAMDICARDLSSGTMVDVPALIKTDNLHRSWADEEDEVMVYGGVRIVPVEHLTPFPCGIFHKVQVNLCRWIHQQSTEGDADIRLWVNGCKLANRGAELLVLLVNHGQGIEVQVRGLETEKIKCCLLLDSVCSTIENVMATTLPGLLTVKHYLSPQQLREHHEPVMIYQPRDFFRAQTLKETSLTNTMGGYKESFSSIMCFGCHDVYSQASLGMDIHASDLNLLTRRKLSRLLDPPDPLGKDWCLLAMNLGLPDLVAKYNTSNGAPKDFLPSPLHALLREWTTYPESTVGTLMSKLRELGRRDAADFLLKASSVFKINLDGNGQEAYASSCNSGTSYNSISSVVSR
Sequence of Albumin (P02769 whole entry): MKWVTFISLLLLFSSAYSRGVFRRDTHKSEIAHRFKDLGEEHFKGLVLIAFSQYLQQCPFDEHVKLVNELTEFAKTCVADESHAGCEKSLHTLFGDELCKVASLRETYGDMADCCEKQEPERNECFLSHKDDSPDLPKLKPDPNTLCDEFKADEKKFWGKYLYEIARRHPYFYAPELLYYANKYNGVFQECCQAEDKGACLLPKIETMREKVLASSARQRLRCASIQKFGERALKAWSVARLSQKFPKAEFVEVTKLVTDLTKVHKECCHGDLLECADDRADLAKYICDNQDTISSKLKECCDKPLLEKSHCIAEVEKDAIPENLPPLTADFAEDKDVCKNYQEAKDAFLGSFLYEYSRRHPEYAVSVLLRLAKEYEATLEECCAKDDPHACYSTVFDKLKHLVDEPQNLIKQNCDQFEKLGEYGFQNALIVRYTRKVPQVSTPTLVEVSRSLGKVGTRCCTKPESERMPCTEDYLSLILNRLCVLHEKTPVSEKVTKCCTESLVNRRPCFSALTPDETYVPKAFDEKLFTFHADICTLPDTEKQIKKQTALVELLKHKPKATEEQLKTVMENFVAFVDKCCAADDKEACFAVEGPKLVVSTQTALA
Sequence of Serine/threonine-protein kinase pim-2 (Homo sapiens) (Q9P1W9 whole entry, looked up): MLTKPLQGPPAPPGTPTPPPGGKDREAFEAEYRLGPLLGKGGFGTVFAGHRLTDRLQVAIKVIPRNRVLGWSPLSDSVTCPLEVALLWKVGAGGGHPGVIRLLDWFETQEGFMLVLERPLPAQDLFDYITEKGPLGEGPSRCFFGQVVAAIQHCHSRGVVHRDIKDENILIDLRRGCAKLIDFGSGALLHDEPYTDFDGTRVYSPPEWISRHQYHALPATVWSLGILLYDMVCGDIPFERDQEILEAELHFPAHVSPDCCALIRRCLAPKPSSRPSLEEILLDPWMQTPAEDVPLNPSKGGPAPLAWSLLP
Sequence of Death-associated protein kinase 2 (Homo sapiens) (Q9UIK4 whole entry, looked up): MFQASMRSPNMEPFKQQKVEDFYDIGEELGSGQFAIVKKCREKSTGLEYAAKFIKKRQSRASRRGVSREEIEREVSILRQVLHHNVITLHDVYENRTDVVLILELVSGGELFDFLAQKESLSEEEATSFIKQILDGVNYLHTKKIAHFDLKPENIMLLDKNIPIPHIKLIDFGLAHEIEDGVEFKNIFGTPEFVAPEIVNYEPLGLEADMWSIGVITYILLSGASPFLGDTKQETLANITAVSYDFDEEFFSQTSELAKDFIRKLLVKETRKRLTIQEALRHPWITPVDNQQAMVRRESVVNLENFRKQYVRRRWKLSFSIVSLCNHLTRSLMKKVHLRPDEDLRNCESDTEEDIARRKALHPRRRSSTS

Structure (SMILES): O=C(COc1cccc2ccccc12)Nc1cccc(C(=O)O)c1
- IC50 [1]: 4.08 µM
- EC50 [2]: 39.5 µM
- IC50 [3]: 23.3 µM
- Activity [4]: Active
- Activity [5]: Active
- Activity [6]: inactive
- Activity [7]: inactive
- Activity [8]: inactive
- Activity [9]: Active
- Activity [10]: Active
- Activity [11]: inactive
- Activity [12]: inactive
- Activity [13]: inactive
- Activity [14]: Toxic
- Activity [15]: inactive
- inhibition [16]: inactive
- inhibition [17]: inactive
- Activity [18]: inactive
- Activity [19]: inactive

Reference: ChEMBL document CHEMBL4049413, “High-content screen using zebrafish (Danio rerio) embryos identifies a novel kinase activator and inhibitor” (Bioorg Med Chem Lett, 2017)
